Laboratory results published in ChEMBL document CHEMBL1806414, “Synthesis and anticonvulsant activity of 7-phenyl-6,7-dihydro-[1,2,4]triazolo[1,5-a]pyrimidin-5(4H)-ones and their derivatives” (Eur J Med Chem, 2011).
Activity calls are given as the source filed them. The calls are words filed in the database; no cut-off is given here.

Legend:
Mus musculus [1] = assay: Anticonvulsant activity in Kunming mouse assessed as protection against maximal electric shock-induced seizures at 300 mg/kg, ip measured after 4 hrs; type: functional, organism-based; parameters: dose 300 mg/kg
Summary of the method: (§1)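 KunMing mice (18–22 g), compounds dissolved in DMSO, given i.p. at 30, 100 and 300 mg/kg, three mice per dose. Current applied through corneal electrodes for 0.2 s at 0.5 h and 4 h after dosing. Protection is abolition of tonic hind-leg extension, scored as protected/tested.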

Mus musculus [2] = assay: Anticonvulsant activity in Kunming mouse assessed as protection against maximal electric shock-induced seizures at 100 mg/kg, ip measured after 4 hrs; type: functional, organism-based; parameters: dose 100 mg/kg; summary of the method: as §1
Mus musculus [3] = assay: Anticonvulsant activity in Kunming mouse assessed as protection against maximal electric shock-induced seizures at 100 mg/kg, ip measured after 0.5 hrs; type: functional, organism-based; parameters: dose 100 mg/kg; summary of the method: as §1
Mus musculus [4] = assay: Anticonvulsant activity in Kunming mouse assessed as protection against maximal electric shock-induced seizures at 30 mg/kg, ip measured after 0.5 hrs; type: functional, organism-based; parameters: dose 30 mg/kg; summary of the method: as §1
Mus musculus [5] = assay: Anticonvulsant activity in Kunming mouse assessed as protection against maximal electric shock-induced seizures at 300 mg/kg, ip measured after 0.5 hrs; type: functional, organism-based; parameters: dose 300 mg/kg; summary of the method: as §1
Mus musculus [6] = assay: Anticonvulsant activity in Kunming mouse assessed as protection against maximal electric shock-induced seizures at 30 mg/kg, ip measured after 4 hrs; type: functional, organism-based; parameters: dose 30 mg/kg; summary of the method: as §1
Mus musculus [7] = assay: Neurotoxicity in Kunming mouse at 100 mg/kg, ip after 0.5 hrs; type: toxicity, organism-based; parameters: dose 100 mg/kg, route intraperitoneal; conditions: in vivo
Summary of the method: (§2)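 Rotarod neurotoxicity in KunMing mice (18–22 g) trained on a 3.2 cm diameter rod at 10 rpm. Compounds in DMSO were given i.p. at 30, 100 and 300 mg/kg, three mice per dose, and tested at 0.5 h and 4 h after dosing.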

Mus musculus [8] = species: Mus musculus; assay: Protective index, ratio of TD50 for neurotoxicity in Kunming mouse to ED50 for inhibition of MES-induced seizures in Kunming mouse; type: functional
[9] = Neurotoxicity in ip dosed Kunming mouse by rotarod test; type: toxicity, organism-based; conditions: in vivo
Summary of the method: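 Phase-II rotarod test in KunMing mice trained on a 3.2 cm rod at 10 rpm, DMSO vehicle. Groups of 10 mice got graded i.p. doses until at least three points fell within 10–90% minimal neurotoxicity, giving the median toxic dose.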

Mus musculus [10] = assay: Neurotoxicity in Kunming mouse at 100 mg/kg, ip after 4 hrs; type: toxicity, organism-based; parameters: dose 100 mg/kg, route intraperitoneal; conditions: in vivo; summary of the method: as §2
Mus musculus [11] = assay: Anticonvulsant activity against maximal electric shock-induced seizures in ip dosed Kunming mouse assessed as median effective dose; type: functional
Summary of the method: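 Phase-II MES test in KunMing mice (18–22 g), DMSO vehicle, corneal electrode stimulus 0.2 s. Groups of 10 mice got a range of i.p. doses until at least three points fell within 10–90% seizure protection, giving the median effective dose. Endpoint is abolition of tonic hind-leg extension.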

Mus musculus [12] = assay: Neurotoxicity in Kunming mouse at 300 mg/kg, ip after 4 hrs; type: toxicity, organism-based; parameters: dose 300 mg/kg, route intraperitoneal; conditions: in vivo; summary of the method: as §2
Mus musculus [13] = assay: Neurotoxicity in Kunming mouse at 300 mg/kg, ip after 0.5 hrs; type: toxicity, organism-based; parameters: dose 300 mg/kg, route intraperitoneal; conditions: in vivo; summary of the method: as §2

Structure (SMILES) | Activity (Mus musculus [1]) | Activity (Mus musculus [2]) | Activity (Mus musculus [3]) | Activity (Mus musculus [4]) | Activity (Mus musculus [5]) | Activity (Mus musculus [6]) | Activity (Mus musculus [7]) | Ratio TD50/ED50 (Mus musculus [8]) | TD50 [9] [mg/kg] | Activity (Mus musculus [10]) | ED50 (Mus musculus [11]) [mg/kg] | Activity (Mus musculus [12]) | Activity (Mus musculus [13])
O=C1CC(c2ccccc2F)n2c(nc3ccccc32)N1 (centres undefined) | inactive | inactive | inactive | inactive | inactive | inactive | – | – | – | – | – | – | –
O=C1CC(c2ccccc2Br)n2ccnc2N1 (centres undefined) | inactive | inactive | – | inactive | Active | inactive | – | – | – | – | – | – | –
O=C1CC(c2ccccc2)n2ncnc2N1 (centres undefined) | inactive | inactive | Active | inactive | Active | inactive | Non-toxic | 10.5 | 548 | Non-toxic | 51.9 | Non-toxic | –
O=C1CC(c2ccccc2Cl)n2c(nc3ccccc32)N1 (centres undefined) | inactive | inactive | inactive | inactive | inactive | inactive | – | – | – | – | – | – | –
O=C1CC(c2ccccc2)n2ncnc2N1Cc1ccccc1 (centres undefined) | inactive | inactive | – | inactive | – | inactive | – | – | – | – | – | – | –
O=C1CC(c2ccccc2Br)n2c(nc3ccccc32)N1 (centres undefined) | inactive | inactive | inactive | inactive | inactive | inactive | – | – | – | – | – | – | –
O=C1CC(c2ccccc2Br)n2nccc2N1 (centres undefined) | inactive | inactive | Active | inactive | Active | inactive | – | 3.4 | 132 | Non-toxic | 39.4 | Non-toxic | Toxic
O=C1CC(c2ccc(Br)cc2)n2ncnc2N1 (centres undefined) | inactive | inactive | inactive | inactive | – | inactive | – | – | – | – | – | – | –
O=C1CC(c2ccccc2F)n2ncnc2N1 (centres undefined) | inactive | inactive | Active | – | Active | inactive | Non-toxic | 14.4 | 456 | Non-toxic | 31.7 | Non-toxic | –
CCCCCCN1C(=O)CC(c2ccccc2)n2ncnc21 (centres undefined) | inactive | inactive | – | inactive | – | inactive | – | – | – | – | – | – | –
COc1ccccc1C1CC(=O)Nc2ncnn21 (centres undefined) | inactive | inactive | inactive | inactive | – | inactive | – | – | – | – | – | – | –
O=C1CC(c2cccc(Cl)c2)n2ncnc2N1 (centres undefined) | inactive | inactive | Active | inactive | Active | inactive | Non-toxic | 11.2 | 528 | Non-toxic | 47.3 | Non-toxic | –
O=C1CC(c2ccc(F)cc2)n2ncnc2N1 (centres undefined) | inactive | inactive | inactive | inactive | – | inactive | – | – | – | – | – | – | –
O=C1CC(c2ccccc2Cl)n2nccc2N1 (centres undefined) | inactive | inactive | Active | inactive | Active | inactive | – | 1.5 | 94.7 | Non-toxic | 63.4 | Non-toxic | Toxic
O=C1CC(c2ccccc2)n2nccc2N1 (centres undefined) | inactive | inactive | Active | – | Active | inactive | – | 2.5 | 118 | Non-toxic | 47.3 | Non-toxic | Toxic
O=C1CC(c2ccc(Cl)cc2)n2ncnc2N1 (centres undefined) | inactive | inactive | – | inactive | Active | inactive | – | – | – | – | – | – | –
CCC1(c2ccccc2)C(=O)NC(=O)NC1=O [PHENOBARBITAL] | – | – | – | – | – | – | – | – | – | – | 21.8 | – | –
O=C1CC(c2ccccc2Cl)n2ncnc2N1 (centres undefined) | inactive | inactive | Active | Active | Active | inactive | Non-toxic | 18.2 | 465 | Non-toxic | 25.5 | Non-toxic | –
COc1ccc(C2CC(=O)Nc3ncnn32)cc1 (centres undefined) | inactive | inactive | inactive | inactive | – | inactive | – | – | – | – | – | – | –
O=C1CC(c2ccccc2F)n2nccc2N1 (centres undefined) | inactive | inactive | Active | – | Active | inactive | – | 2.5 | 118 | Non-toxic | 47.3 | Non-toxic | Toxic
O=C1CC(c2cccc(F)c2)n2ncnc2N1 (centres undefined) | inactive | inactive | inactive | inactive | – | inactive | – | – | – | – | – | – | –
O=C1CC(c2ccccc2)n2c(nc3ccccc32)N1 (centres undefined) | inactive | inactive | inactive | inactive | inactive | inactive | – | – | – | – | – | – | –
O=C1CC(c2ccc(Cl)cc2Cl)n2ncnc2N1 (centres undefined) | inactive | inactive | inactive | inactive | inactive | inactive | – | – | – | – | – | – | –
Cc1ccc(C2CC(=O)Nc3ncnn32)cc1 (centres undefined) | inactive | inactive | – | inactive | Active | inactive | – | – | – | – | – | – | –
O=C1CC(c2ccccc2Cl)n2ccnc2N1 (centres undefined) | inactive | inactive | – | inactive | Active | inactive | – | – | – | – | – | – | –
O=C1CC(c2ccccc2F)n2ccnc2N1 (centres undefined) | inactive | inactive | Active | inactive | Active | inactive | Non-toxic | 4.4 | 387 | Non-toxic | 88 | Non-toxic | –
CN1C(=O)CC(c2ccccc2)n2ncnc21 (centres undefined) | inactive | inactive | – | inactive | Active | inactive | – | – | – | – | – | – | –
